# Measured values from different studies.
# Compare with care: the assays were run in different laboratories.
# MET: Hepatocyte growth factor receptor (MET, Homo sapiens, UniProt P08581)
# MET M1250T: Hepatocyte growth factor receptor (MET, Homo sapiens, UniProt P08581, M1250T)
# MET Y1235D: Hepatocyte growth factor receptor (MET, Homo sapiens, UniProt P08581, Y1235D)
SMILES,target,effect on,technique,concentration,remaining binding [%]
CN(C)c1nccc(-c2cnn3ncccc23)n1,MET,binding,,1 µM,89
O=C(NCCCN1CCOCC1)c1ccc(Nc2nccc(-c3cc4ccccc4s3)n2)cc1,MET M1250T,binding,competition with immobilised ligand,1 µM,69
O=C(Nc1c[nH]nc1C(=O)NC1CCNCC1)c1cc(F)cc(F)c1,MET,binding,competition with immobilised ligand,1 µM,94
O=C(NCCCC1CCCCC1)c1ccc(CNC(=O)c2cnn(-c3ccccc3)c2C(F)(F)F)cc1,MET Y1235D,cell-free assay,competition with immobilised ligand,0.1 µM,100
CN(c1nccc(-c2cnn3ncccc23)n1)C1CC1,MET M1250T,binding,,1 µM,100
CNC(=O)[C@@H]1CC[C@@H](n2c(-c3ccc4cnccc4c3)nc3ccc(C(=O)NCc4cccc(C(N)=O)c4)cc32)C1,MET,binding,competition with immobilised ligand,1 µM,98
CCC(=N\O)/C(C)=C/c1ccc(F)cc1,MET,cell-free assay,competition with immobilised ligand,1 µM,88
C[C@@H]1CN(c2ccc3ncc(-c4ccc5[nH]nc(C6CC6)c5c4)n3n2)C[C@H](C)O1,MET,binding,competition with immobilised ligand,50 nM,89
CN1CCN(c2ccc(Nc3nccc(-c4cccc([N+](=O)[O-])c4)n3)cc2C(F)(F)F)CC1,MET Y1235D,binding,,10 µM,27
N#Cc1ccccc1CSc1nnc2c(n1)[nH]c1ccccc12,MET,binding,competition with immobilised ligand,10 µM,87
CN1CCN(c2ccc(Nc3nccc(-c4ccccc4)n3)cc2C(F)(F)F)CC1,MET M1250T,binding,,10 µM,24
CC(=O)N1CCC(c2ccc(C(=O)NC3=NCCN3)cc2C(F)(F)F)CC1,MET Y1235D,cell-free assay,competition with immobilised ligand,1 µM,100
COc1ncc2cc3ccccc3nc2c1C#N,MET M1250T,cell-free assay,competition with immobilised ligand,5 µM,100
O=C(c1ccc(Nc2nccc(-c3cc4ccccc4s3)n2)cc1)N1CCC(N2CCCC2)CC1,MET,binding,competition with immobilised ligand,1 µM,69
c1cnn2ncc(-c3ccnc(N4CCC45COC5)n3)c2c1,MET M1250T,binding,,1 µM,41
COC(=O)Nc1nc2ccc(C(=O)c3ccccc3)cc2[nH]1,MET,cell-free assay,competition with immobilised ligand,10 µM,32
CN(C)C(=O)Cn1cc(-c2nc([C@@](C)(c3ccc(-c4cnc(N)nc4)cc3)C3CC3)no2)cn1,MET Y1235D,cell-free assay,competition with immobilised ligand,1 µM,96
O=C(NCCCN1CCOCC1)c1ccc(Nc2ncc(Cl)c(-c3ccc(Cl)s3)n2)cc1,MET Y1235D,binding,competition with immobilised ligand,1 µM,99
CCS(=O)(=O)c1cc2cc(C[C@@](O)(CC(C)(C)c3ccc(F)cc3C(N)=O)C(F)(F)F)[nH]c2cn1,MET,cell-free assay,competition with immobilised ligand,1 µM,100
CCN1CCN(Cc2ccc(C(=O)Nc3ccc(C)c(Oc4ccc5c(c4)CC(=O)N5)c3)cc2C(F)(F)F)CC1,MET Y1235D,binding,competition with immobilised ligand,1 µM,100
Nc1ncc2c(n1)-c1c([nH]c3ccc(C#CC4CC4)cc13)CCCC2,MET Y1235D,binding,competition with immobilised ligand,1 µM,92
CN(C)c1ncc(F)c(-c2cnn3ncccc23)n1,MET,binding,,1 µM,97
COc1cnc(Nc2cccc(S(N)(=O)=O)c2)nc1N1CCN(c2ccccc2)C(=O)C1,MET Y1235D,binding,competition with immobilised ligand,1 µM,100
Cc1cnc(Nc2ccc(C(=O)N3CCC(N4CCCC4)CC3)cc2)nc1-c1cc2ccccc2s1,MET M1250T,binding,competition with immobilised ligand,1 µM,31
Cc1nc(N2CC[C@@H](O)C2)ncc1-c1cc(C(F)(F)F)cc2[nH]ncc12,MET,cell-free assay,competition with immobilised ligand,1 µM,100
C[C@@H]1CCN(c2nccc(-c3cnn4ncccc34)n2)C1,MET M1250T,binding,,1 µM,98
COc1cnc(Nc2cccc(S(N)(=O)=O)c2)nc1N1CCN(c2ccccc2)CC1,MET M1250T,binding,competition with immobilised ligand,1 µM,74
CN(C)C(=O)Cn1cc(-c2nc(C3(c4ccc(-c5cnc(N)nc5)cc4)CC3)no2)cn1,MET Y1235D,cell-free assay,competition with immobilised ligand,1 µM,98
O=C(NCC1CCOCC1)c1n[nH]cc1NC(=O)c1c(F)cccc1F,MET M1250T,binding,competition with immobilised ligand,1 µM,90
O=C(c1ccc(Nc2ncc(Cl)c(-c3cc4ccccc4s3)n2)cc1)N1CCC(N2CCCC2)CC1,MET Y1235D,binding,competition with immobilised ligand,1 µM,44
CC1CCCN1c1nccc(-c2cnn3ncccc23)n1 (stereo not drawn),MET Y1235D,binding,,1 µM,100
O=C(c1ccc(Nc2ncc(Cl)c(-c3ccc(Cl)s3)n2)cc1)N1CCC(N2CCCC2)CC1,MET Y1235D,binding,competition with immobilised ligand,1 µM,51
N[C@@H]1CCN(c2nccc(-c3cnn4ncccc34)n2)C1,MET,binding,,1 µM,60
c1cncc(-c2cccc(Nc3nccc(NC4CCCCC4)n3)c2)c1,MET,binding,competition with immobilised ligand,10 µM,43
CN(C)c1nccc(-c2cnc3ncccn23)n1,MET Y1235D,binding,,1 µM,76
CC1=C(C#N)[C@@H](c2ccc3[nH]nc(C)c3c2)C(C#N)=C(c2ccc(Cl)cc2)N1,MET,cell-free assay,competition with immobilised ligand,1 µM,17.2
